# Reference: ChEMBL document CHEMBL5058577, “EUbOPEN Chemogenomics Library 2 (Multiplex)” (2022)
# System: HEK-293T
# Experiment: Multiplex assay against HEK293T
# Type: toxicity, cell-based
# Settings: human
# Summary of the method: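 Imaging took place on a CQ1 microscope at 37°C and 5% CO2 once compound had been added to live cells stained at seeding with Hoechst33342, BioTracker Green Microtubule Cytoskeleton Dye, MitoTracker Red and Annexin V Alexa Fluor 680. CellPathfinder machine-learning gating classed cells as Hoechst high-intensity objects or normal cells, classed normal cells as having healthy, pyknosed or fragmented nuclei, and classed pyknosed cells as mitotic or apoptotic. Tubulin, mitochondrial-mass and membrane-permeability phenotypes are per cents of the healthy-nucleus cells.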
# [1] = 12 h, 1 µM, compound concentration 1 uM, replicate 1
# [2] = 12 h, 1 µM, compound concentration 1 uM, replicate 2
# [3] = 12 h, 10 µM, compound concentration 10 uM, replicate 1
# [4] = 12 h, 10 µM, compound concentration 10 uM, replicate 2
# [5] = 24 h, 1 µM, compound concentration 1 uM, replicate 1
# [6] = 24 h, 1 µM, compound concentration 1 uM, replicate 2
# [7] = 24 h, 10 µM, compound concentration 10 uM, replicate 1
# [8] = 24 h, 10 µM, compound concentration 10 uM, replicate 2
# [9] = 48 h, 1 µM, compound concentration 1 uM, replicate 1
# [10] = 48 h, 1 µM, compound concentration 1 uM, replicate 2
# [11] = 48 h, 10 µM, compound concentration 10 uM, replicate 1
# [12] = 48 h, 10 µM, compound concentration 10 uM, replicate 2
structure (smiles),measurement,setting,value
CC(C)(O)C(=O)N1CCN(c2ccc(C(F)(F)F)c(C3=C(c4c[nH]c5ccccc45)C(=O)NC3=O)c2)CC1,Population Apoptotic (%),[1],33%
same,Population Fragmented Nuclei (%),[1],4%
same,Population Healthy Nuclei (%),[1],78%
same,Population Hoechst High Intensity Objects (%),[1],8%
same,Population Membrane Permeable-Phenotype (%),[1],0%
same,Population Mitochondria Different-Phenotype (%),[1],43%
same,Population Mitotic Cells (%),[1],66%
same,Population Normal (%),[1],91%
same,Population Pyknosed Nuclei (%),[1],16%
same,Population Tubulin-Different-Phenotype (%),[1],28%
same,Total Cell Count,[1],381
same,Population Apoptotic (%),[2],46%
same,Population Fragmented Nuclei (%),[2],5%
same,Population Healthy Nuclei (%),[2],76%
same,Population Hoechst High Intensity Objects (%),[2],7%
same,Population Mitochondria Different-Phenotype (%),[2],58%
same,Population Mitotic Cells (%),[2],53%
same,Population Normal (%),[2],92%
same,Population Pyknosed Nuclei (%),[2],17%
same,Population Tubulin-Different-Phenotype (%),[2],30%
same,Total Cell Count,[2],293
same,Population Apoptotic (%),[3],51%
same,Population Fragmented Nuclei (%),[3],4%
same,Population Healthy Nuclei (%),[3],74%
same,Population Hoechst High Intensity Objects (%),[3],10%
same,Population Membrane Permeable-Phenotype (%),[3],0%
same,Population Mitochondria Different-Phenotype (%),[3],61%
same,Population Mitotic Cells (%),[3],48%
same,Population Normal (%),[3],89%
same,Population Pyknosed Nuclei (%),[3],20%
same,Population Tubulin-Different-Phenotype (%),[3],62%
same,Total Cell Count,[3],338
same,Population Apoptotic (%),[4],72%
same,Population Fragmented Nuclei (%),[4],3%
same,Population Healthy Nuclei (%),[4],75%
same,Population Hoechst High Intensity Objects (%),[4],7%
same,Population Mitochondria Different-Phenotype (%),[4],90%
same,Population Mitotic Cells (%),[4],27%
same,Population Normal (%),[4],92%
same,Population Pyknosed Nuclei (%),[4],21%
same,Population Tubulin-Different-Phenotype (%),[4],63%
same,Total Cell Count,[4],203
same,Population Apoptotic (%),[5],33%
same,Population Fragmented Nuclei (%),[5],8%
same,Population Healthy Nuclei (%),[5],74%
same,Population Hoechst High Intensity Objects (%),[5],5%
same,Population Membrane Permeable-Phenotype (%),[5],0%
same,Population Mitochondria Different-Phenotype (%),[5],32%
same,Population Mitotic Cells (%),[5],66%
same,Population Normal (%),[5],94%
same,Population Pyknosed Nuclei (%),[5],17%
same,Population Tubulin-Different-Phenotype (%),[5],19%
same,Total Cell Count,[5],469
same,Population Apoptotic (%),[6],29%
same,Population Fragmented Nuclei (%),[6],5%
same,Population Healthy Nuclei (%),[6],79%
same,Population Mitochondria Different-Phenotype (%),[6],48%
same,Population Mitotic Cells (%),[6],70%
same,Population Pyknosed Nuclei (%),[6],14%
same,Total Cell Count,[6],335
same,Population Apoptotic (%),[7],45%
same,Population Fragmented Nuclei (%),[7],6%
same,Population Healthy Nuclei (%),[7],71%
same,Population Hoechst High Intensity Objects (%),[7],4%
same,Population Membrane Permeable-Phenotype (%),[7],1%
same,Population Mitochondria Different-Phenotype (%),[7],48%
same,Population Mitotic Cells (%),[7],54%
same,Population Normal (%),[7],95%
same,Population Pyknosed Nuclei (%),[7],22%
same,Population Tubulin-Different-Phenotype (%),[7],43%
same,Total Cell Count,[7],387
same,Population Apoptotic (%),[8],66%
same,Population Fragmented Nuclei (%),[8],2%
same,Population Hoechst High Intensity Objects (%),[8],7%
same,Population Membrane Permeable-Phenotype (%),[8],0%
same,Population Mitochondria Different-Phenotype (%),[8],84%
same,Population Mitotic Cells (%),[8],34%
same,Population Normal (%),[8],92%
same,Population Pyknosed Nuclei (%),[8],25%
same,Population Tubulin-Different-Phenotype (%),[8],60%
same,Total Cell Count,[8],212
same,Population Apoptotic (%),[9],25%
same,Population Fragmented Nuclei (%),[9],9%
same,Population Healthy Nuclei (%),[9],79%
same,Population Hoechst High Intensity Objects (%),[9],2%
same,Population Membrane Permeable-Phenotype (%),[9],0%
same,Population Mitochondria Different-Phenotype (%),[9],21%
same,Population Mitotic Cells (%),[9],74%
same,Population Normal (%),[9],97%
same,Population Pyknosed Nuclei (%),[9],10%
same,Population Tubulin-Different-Phenotype (%),[9],14%
same,Total Cell Count,[9],780
same,Population Apoptotic (%),[10],27%
same,Population Fragmented Nuclei (%),[10],10%
same,Population Hoechst High Intensity Objects (%),[10],5%
same,Population Mitochondria Different-Phenotype (%),[10],29%
same,Population Mitotic Cells (%),[10],72%
same,Population Normal (%),[10],94%
same,Population Tubulin-Different-Phenotype (%),[10],15%
same,Total Cell Count,[10],571
same,Population Apoptotic (%),[11],54%
same,Population Fragmented Nuclei (%),[11],8%
same,Population Healthy Nuclei (%),[11],71%
same,Population Hoechst High Intensity Objects (%),[11],8%
same,Population Membrane Permeable-Phenotype (%),[11],0%
same,Population Mitochondria Different-Phenotype (%),[11],53%
same,Population Mitotic Cells (%),[11],45%
same,Population Normal (%),[11],91%
same,Population Pyknosed Nuclei (%),[11],19%
same,Population Tubulin-Different-Phenotype (%),[11],25%
same,Total Cell Count,[11],467
same,Population Apoptotic (%),[12],78%
same,Population Fragmented Nuclei (%),[12],9%
same,Population Mitochondria Different-Phenotype (%),[12],71%
same,Population Mitotic Cells (%),[12],21%
same,Population Tubulin-Different-Phenotype (%),[12],40%
same,Total Cell Count,[12],227
